From ChEMBL document CHEMBL5154920, “Ispinesib as an Effective Warhead for the Design of Autophagosome-Tethering Chimeras: Discovery of Potent Degraders of Nicotinamide Phosphoribosyltransferase (NAMPT)” (J Med Chem, 2022)
The source made the active and inactive calls. The calls are words filed in the database; no cut-off is given here.

Tests used:
A2780 [1] = experiment: Antiproliferative activity against human A2780 cells overexpressing NAMPT assessed as cell growth inhibition incubated for 72 hrs; format: functional, cell-based; details: A2780, 72 h
[2] = biological target: T1, Nicotinamide phosphoribosyltransferase (Homo sapiens, UniProt P43490); experiment: Inhibition of NAMPT (unknown origin) measured after 90 mins by measuring fluorescence intensity
Target sequence in this assay (P43490 whole entry): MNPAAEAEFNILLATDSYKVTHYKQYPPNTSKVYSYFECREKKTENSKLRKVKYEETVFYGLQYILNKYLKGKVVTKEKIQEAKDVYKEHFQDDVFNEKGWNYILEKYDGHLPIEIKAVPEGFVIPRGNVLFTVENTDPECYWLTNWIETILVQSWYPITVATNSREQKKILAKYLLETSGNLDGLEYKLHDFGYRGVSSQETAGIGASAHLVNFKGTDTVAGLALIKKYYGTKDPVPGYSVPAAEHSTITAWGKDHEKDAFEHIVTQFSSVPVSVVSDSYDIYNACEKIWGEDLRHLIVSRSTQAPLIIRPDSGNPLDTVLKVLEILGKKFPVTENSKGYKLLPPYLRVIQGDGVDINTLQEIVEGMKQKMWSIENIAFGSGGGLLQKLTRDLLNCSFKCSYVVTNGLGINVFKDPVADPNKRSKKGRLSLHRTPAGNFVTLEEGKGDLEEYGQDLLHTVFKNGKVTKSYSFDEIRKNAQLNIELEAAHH

[3] = biological target: T2, LC3/Nicotinamide phosphoribosyltransferase (Homo sapiens) (UniProt P43490+Q9BXW4+Q9GZQ8+Q9H492); experiment: Autophagosome tethering activity at NAMPT overexpressing human A2780 cells assessed as lysosome-mediated degradation of NAMPT at 0.1 uM incubated for 48 hrs; format: cell-based
In short: (§1)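 A2780 cells were exposed to compound for 48 h. The medium was then removed and the cells washed three times with PBS and lysed on ice in RIPA buffer for 30 min. Lysates were centrifuged at 1.2 × 10^5 g, 4 °C, for 15 min. Protein was quantified by BCA and denatured at 100 °C. Blots were blocked in 5% BSA/TBST for 2 h, probed with primary antibody at 4 °C overnight and secondary for 1 h, and NAMPT was read on Odyssey.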

[4] = biological target: T2, LC3/Nicotinamide phosphoribosyltransferase (Homo sapiens); experiment: Autophagosome tethering activity at NAMPT overexpressing human A2780 cells assessed as lysosome-mediated degradation of NAMPT at 3 uM incubated for 48 hrs; format: cell-based; in short: as §1
[5] = biological target: T3, Microtubule-associated protein 1 light chain 3 beta (Homo sapiens, UniProt Q9GZQ8); experiment: Binding affinity to human recombinant LC3B assessed as dissociation constant incubated for 30 mins by fluorescence anisotropy assay
In short: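 Fluorescence anisotropy used fluorescein-labeled ispinesib as the tracer, diluted to 50 nM in HEPES buffer, final 25 nM. A twofold serial dilution of LC3 protein in HEPES buffer was added. KD was derived from anisotropy. Measurements were done in triplicate and given as mean ± standard deviation.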

HeLa = experiment: Drug localization in human HeLa cells by measuring colocalization with lysosome probe treated for 2 hrs by confocal microscopy; format: functional, cell-based
In short: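 HeLa cells were treated with the green fluorescent probe for 2 h, then stained with a red lysosome probe for another 1.5 h. Colocalization was imaged by confocal microscopy.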

[6] = Inhibition of kinesin spindle protein (unknown origin); set-up: species or system Homo sapiens
A2780 [7] = experiment: Cytotoxicity against human A2780 cells; format: functional, cell-based
[8] = biological target: T3, Microtubule-associated protein 1 light chain 3 beta; experiment: Binding affinity to human recombinant LC3B assessed as dissociation constant by isothermal titration calorimetry
In short: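 Reverse titration of recombinant LC3B (1500 μM in syringe) into a cell holding 100 μM ligand, in 20 mM HEPES-HCl pH 7.3, 100 mM NaCl, 1% DMSO, at 25 °C. Injections were spaced 120 s apart so the signal returned to baseline. Thermodynamic parameters and KD came from the titration isotherm.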

HCT-116 = experiment: Antiproliferative activity against human HCT-116 cells expressing NAMPT assessed as cell growth inhibition incubated for 72 hrs; format: functional, cell-based
A2780 [9] = experiment: Binding affinity to KSP in human A2780 cell lysate incubated at 51 to 63 degree Celsius for 4 hrs by Western blotting based CETSA method; format: subcellular
In short: (§2)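 CETSA: A2780 cells were seeded at × 107/well and incubated overnight at 37 °C, 5% CO2. Compound was added at the indicated concentration for 4 h. Cells were collected and lysed by three 5-min liquid-nitrogen freeze cycles, then centrifuged at 1.2 × 10^5 g, 4 °C, for 15 min. Supernatants were denatured at 100 °C and protein level was detected by SDS-PAGE.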

MDA-MB-231 = experiment: Antiproliferative activity against human MDA-MB-231 cells overexpressing NAMPT assessed as cell growth inhibition incubated for 72 hrs; format: functional, cell-based
[10] = biological target: T3, Microtubule-associated protein 1 light chain 3 beta; experiment: Binding affinity to LC3B (unknown origin) assessed as dissociation constant by surface plasmon resonance analysis
[11] = biological target: T1, Nicotinamide phosphoribosyltransferase; experiment: Binding affinity to NAMPT in human A2780 cell lysate assessed as thermal stability incubated at 51 to 63 degree Celsius for 4 hrs by Western blotting based CETSA method; format: subcellular; in short: as §2
Target sequence in this assay (P43490 whole entry, looked up): as the sequence (P43490 whole entry) above

[12] = Stability of compound in 1640 culture medium measured up to 72 hrs by HPLC analysis; format: physicochemical

Row | SMILES | IC50 [2] [nM] | Activity [3] [%] | Activity [4] [%] | other results
1 | O=S(=O)(c1ccc(NC(=S)NCc2cccnc2)cc1)N1CCNCC1 | – | – | – | IC50 (A2780 [1]): 490 nM
2 | Cc1ccc(C(=O)N(CCCNC(=S)Nc2ccc3c(c2)C(=O)OC32c3ccc(O)cc3Oc3cc(O)ccc32)[C@@H](c2nc3cc(Cl)ccc3c(=O)n2Cc2ccccc2)C(C)C)cc1 | – | – | – | Kd [5]: 175 nM; Activity (HeLa): Active
3 | Cc1ccc(C(=O)N(CCCN)[C@H](c2nc3cc(Cl)ccc3c(=O)n2Cc2ccccc2)C(C)C)cc1 | – | – | – | IC50 [6]: 0.5 nM; Activity (A2780 [7]): Active; Kd [8]: 11800 nM
4 | Cc1ccc(C(=O)N(CCCNC(=O)CCOCCN2CCN(S(=O)(=O)c3ccc(NC(=S)NCc4cccnc4)cc3)CC2)[C@@H](c2nc3cc(Cl)ccc3c(=O)n2Cc2ccccc2)C(C)C)cc1 | 10 | 1 | 86 | –
5 | Cc1ccc(C(=O)N(CCCNC(=O)CCOCCOCCOCCN2CCN(S(=O)(=O)c3ccc(NC(=S)NCc4cccnc4)cc3)CC2)[C@@H](c2nc3cc(Cl)ccc3c(=O)n2Cc2ccccc2)C(C)C)cc1 | 10 | 76 | 91 | –
6 | Cc1ccc(C(=O)N(CCCNC(=O)CCCCCCN2CCN(S(=O)(=O)c3ccc(NC(=S)NCc4cccnc4)cc3)CC2)[C@@H](c2nc3cc(Cl)ccc3c(=O)n2Cc2ccccc2)C(C)C)cc1 | 15 | 9 | 86 | –

Continued, in another order:

Row | IC50 [2] [nM] | Activity [3] [%] | Activity [4] [%] | SMILES | other results
7 | 34 | 85 | 92 | Cc1ccc(C(=O)N(CCCNC(=O)CCCCCCCCCN2CCN(S(=O)(=O)c3ccc(NC(=S)NCc4cccnc4)cc3)CC2)[C@@H](c2nc3cc(Cl)ccc3c(=O)n2Cc2ccccc2)C(C)C)cc1 | –
8 | 13 | 33 | 93 | Cc1ccc(C(=O)N(CCCNC(=O)CCCCCCCCCCN2CCN(S(=O)(=O)c3ccc(NC(=S)NCc4cccnc4)cc3)CC2)[C@@H](c2nc3cc(Cl)ccc3c(=O)n2Cc2ccccc2)C(C)C)cc1 | –
9 | 19 | 1 | 83 | Cc1ccc(C(=O)N(CCCNC(=O)CCCCCCCN2CCN(S(=O)(=O)c3ccc(NC(=S)NCc4cccnc4)cc3)CC2)[C@@H](c2nc3cc(Cl)ccc3c(=O)n2Cc2ccccc2)C(C)C)cc1 | –
10 | 23 | 90 | 91 | Cc1ccc(C(=O)N(CCCNC(=O)CCCCCCCCN2CCN(S(=O)(=O)c3ccc(NC(=S)NCc4cccnc4)cc3)CC2)[C@@H](c2nc3cc(Cl)ccc3c(=O)n2Cc2ccccc2)C(C)C)cc1 | Activity (HCT-116): Active; Activity (A2780 [9]): Active; Activity (MDA-MB-231): Active; Kd [10]: 933 nM; Activity [11]: Active; Stability [12]: Stable; IC50 (A2780 [1]): 46 nM
